Assay outcomes deposited in PubChem BioAssay by several laboratories.
Shown are actives, neighbours in structure and some others; about 9.6% of the full set was active somewhere.
PMI act satM6P – increases human PMI activity with near-saturating mannose 6-phosphate; 190,000 tested, 0.34% active; P34949; coupled PMI enzyme assay, resazurin fluorescence, 20 min; active compounds read high; 1 = untreated enzyme, 0 = substrate-free blank; activation factor at 20 µM;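 active means activation factor of 2 or more at 20 µM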
Target sequence (P34949 whole entry, looked up): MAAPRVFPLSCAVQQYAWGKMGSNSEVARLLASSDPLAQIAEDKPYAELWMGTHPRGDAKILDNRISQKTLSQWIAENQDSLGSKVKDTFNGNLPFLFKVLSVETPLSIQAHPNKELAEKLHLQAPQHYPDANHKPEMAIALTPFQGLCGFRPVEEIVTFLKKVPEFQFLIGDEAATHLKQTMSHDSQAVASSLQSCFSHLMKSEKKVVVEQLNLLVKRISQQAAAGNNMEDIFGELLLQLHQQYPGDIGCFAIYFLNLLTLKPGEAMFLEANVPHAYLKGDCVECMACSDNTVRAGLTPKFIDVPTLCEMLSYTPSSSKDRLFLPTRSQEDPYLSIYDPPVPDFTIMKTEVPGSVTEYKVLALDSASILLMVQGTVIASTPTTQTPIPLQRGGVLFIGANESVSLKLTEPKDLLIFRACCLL
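Material: human phosphomannose isomerase with PGI, G6PDH, diaphorase coupling enzymes / Reagent: Man-6-P substrate 1.0 mM / Dosing: single compound dose of 20 µM, 1% DMSO final / Incubation: enzyme reaction with compound 20 min at room temperature / Signal: resorufin fluorescence (Ex 544/Em 590 nm) from resazurin via diaphorase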
Lmaj promast – inhibitors of Leishmania major promastigote growth. inhibition, % at 10 µM. Leishmania major promastigotes, resazurin fluorescence viability. 200,000 tested, 9% active; in the data active means inhibition above about 50%;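 further: promastigotes grown with compound for 44 hours at 28 °C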
PTEN del growth – growth suppressors of cells with PTEN tumor suppressor deletion. HCT116 PTEN-null viability, CellTiter-Glo, 60 h; active compounds read low. viability, % at 10 µM. 140,000 tested, 1.2% active. AID 827;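 active means viability at or below a set limit, 4 SD under the median of all tested compounds, cut at about 3.7% in these data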;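 further: PTEN knockout HCT116 line with beta catenin targeted HCT116 as companion control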
bCat KO growth – beta-catenin-lacking colon tumor cell growth suppression; viability, % at 10 µM; AID 818; HCT116 beta-catenin knockout viability, CellTiter-Glo, 60 h; active compounds read low; 140,000 tested, 1.5% active;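 active means viability at or under a set limit, the compound median less 4 SD, cut at about 6% in these data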
PMI activator – increases human mannose-6-phosphate isomerase activity | P34949 | purified human PMI, coupled resazurin fluorescence, 20 min; active compounds read high; 1 = vehicle control, 0 substrate-free wells | activation factor at 20 µM | 190,000 tested, 0.005% active | AID 1214;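 active means activation factor of 2 or more at 20 µM, relative to plate controls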
A number is an active result; – = inactive; · = no result given.

SMILES	PMI act satM6P	Lmaj promast	PTEN del growth	bCat KO growth	PMI activator
Cc1cccc(N(CC(=O)NC2CCCCC2)C(=O)Cn2nnc(-c3ccc(C)o3)n2)c1	–	–	·	·	–
O=C(NCc1ccco1)C(c1ccco1)N(C(=O)Cn1nnc2ccccc21)c1ccc2c(c1)CCC2 (stereo not given)	·	91.2	·	·	·
Nc1cccn2c(-c3ccc(Cl)cc3)cnc12	–	73	·	·	–
Cc1ccc(/C([O-])=C(/C(=S)Nc2ccc(SC(F)F)cc2)[n+]2ccccc2)cc1[N+](=O)[O-]	–	–	·	·	–
CCCc1cc(=O)n2[nH]c(C)cc2n1	–	–	–	–	–
O=C(CCCc1c[nH]c2ccccc12)NCC1COc2ccccc2O1 (stereo not given)	–	55.2	·	·	–
CC1=NOC(=O)/C1=C\c1ccc(-c2cc(Cl)ccc2Cl)o1	–	99	2.5	3.0	–
Cc1cc(C)n(CCCNCC(O)c2ccccc2)n1 (stereo not given)	–	–	–	–	–
Cc1ccc(C)c(N2CCN(CCCNC(=O)Cn3cccc3C(=O)c3ccccc3C)CC2)c1	–	93	·	·	–
COc1ccc(C(=O)Nc2cccnc2)cc1OC	–	–	–	–	–
CN(C(=O)c1ccc(OC2CCN(CCc3ccccc3)CC2)cc1)C1CCOCC1	–	–	·	·	–
CCN(CC)c1ccc(N=Cc2ccc(N(CC)CC)cc2O)cc1	–	99.8	–	–	–
O=C(Nc1ccc(N2CCOCC2)cc1)C1CC(=O)N(c2ccc(F)cc2)C1 (stereo not given)	·	–	·	·	·
COc1ccc(Nc2cccc(Cl)c2)c(C(=O)O)c1	–	51	–	–	–
CC(C)N1CCC(N2CCN(C3CCCC3)CC2CCO)CC1 (stereo not given)	–	–	·	·	–
O=C(NC1CCCCC1)C(c1ccccc1)N1CCc2ccccc21 (stereo not given)	–	50	–	–	–
CCOc1ccc(-c2csc(Cn3c(CN4CCN(C)CC4)nc4ccccc4c3=O)n2)cc1	–	–	–	–	–
COc1ccc(C)cc1NC(=O)CN1CCN(C/C=C/c2ccccc2)CC1	–	86	–	–	–
CCOC(=O)N1CCN(C(=S)Nc2cc(OC)c(OC)cc2C(=O)OC)CC1	–	–	–	–	–
Cc1ccc(C(=O)CNc2ccc(Cl)cc2)cc1	–	–	·	·	–
C/C(=N\N=C\c1ccc(N(C)C)cc1)c1cccc([N+](=O)[O-])c1	2.3	–	–	–	–
O=C(NCCOc1ccccc1)C(c1ccccc1)c1ccccc1	–	–	–	–	–
Cc1cccc(NC(=O)CSc2nc(N)cc(N)n2)c1	–	–	–	–	–
Cc1ccc(NC(=O)Nc2cccc(Cl)c2)c(C(=O)O)c1	–	–	·	·	–
CCOC(=O)c1ccc(NC(=O)N2CCN(c3ccccc3OC)CC2)cc1	–	–	·	·	–
SMILES	PMI act satM6P	Lmaj promast	PTEN del growth	bCat KO growth	PMI activator
COc1ccc(/C=C/C(=O)c2ccccc2)cc1COc1ccc(F)cc1	–	60	–	–	–
C#CCOc1ccc(/C=N/O)cc1Cl	–	55.0	–	–	–
C[n+]1c(/C=C/c2ccc3c(c2)OCO3)ccc2ccccc21	–	77	·	·	–
CCN(CC)Cc1c(O)ccc2c(-c3ccccc3)cc(=O)oc12	–	–	–	–	–
COc1ccc(OC)c(C2Nc3nc4ccccc4n3C(C)=C2C(=O)Nc2ccc(C)cc2C)c1 (stereo not given)	–	–	–	–	–
CCOc1cc(/C=N/n2cnnc2)ccc1OS(=O)(=O)c1ccc(C)cc1	–	79	·	·	–
CCOc1ccccc1NC(=O)NCCC1=CCCCC1	–	–	·	·	–
O=C1N(Cc2cccc(Cl)c2)C[C@@H]2C[C@@H](c3cccc4ncccc34)N3CCC[C@@]123	–	100.0	·	·	–
N#Cc1c(N2CCCC(O)C2)nc(N)c2c(N)nc3c(c12)CC(=O)N3C12CC3CC(CC(C3)C1)C2 (stereo not given)	–	99	–	–	–
CCOC(=O)CCCNC(=O)COC(=O)c1cccc(F)c1	–	–	·	·	–
COc1ccc(/C=N/NC(=O)c2ccc(Br)cc2)c(OC)c1	–	–	·	·	–
CC(C)OCCCNC(=O)c1cc2c(=O)n(C)c3ccccc3c2n1C	–	–	–	–	–
Cc1ccc(C(C)C)c(OCC(=O)Nc2ccc3c(c2)nc(CN2CCCC2)n3C)c1	–	–	2.5	3.4	–
CCOc1cc(/C=C/C(=O)O)ccc1OCCO	–	–	·	·	–
O=C1CSC(c2cn(-c3ccccc3)nc2-c2cc3ccccc3o2)N1Cc1ccccc1 (stereo not given)	–	79	–	–	–
Cn1c(CN2CCCCC2)nc2cc(NS(=O)(=O)c3ccc(Cl)cc3)ccc21	–	66	–	–	–
Cc1ccc(-n2cc(CN3CCC(CO)(Cc4ccccc4)CC3)cn2)cc1	–	80	·	·	–
COC(=O)c1ccc(NC(=O)CNCc2ccncc2)cc1	–	56.1	–	–	–
CCOC(=O)c1c(-c2ccc(C)cc2)csc1NC(=O)CCN1CCOCC1	–	97	–	–	–
CC1CCCCC1NC(=O)CSc1nnc(-c2ccccc2)n1N (stereo not given)	–	–	–	–	–
O=C(CSCCO)Nc1ccc(C23CC4CC(CC(C4)C2)C3)cc1	–	–	–	–	–
COc1ccc(C(=O)Nc2ccccc2C(=O)NC(Cc2ccc(O)cc2)C(=O)NNC(=O)c2ccc(C)cc2)cc1 (stereo not given)	–	–	–	–	–
Cc1ccc(C(c2nnnn2CC2CCCO2)N2CCN(c3cccc(C)c3C)CC2)cc1 (stereo not given)	–	58.9	–	–	–
Cc1ccc(/C=N/NC(=O)CNC(=O)Cc2ccccc2)o1	–	–	–	–	–
CS(=O)(=O)N(CC(=O)NCCC1=CCCCC1)C1CCCCC1	–	–	–	–	–
SMILES	PMI act satM6P	Lmaj promast	PTEN del growth	bCat KO growth	PMI activator
O=C(O)CCCNCc1ccccc1F	–	–	–	–	–
CCCn1c(=N)c(C(=O)NCc2ccc3c(c2)OCO3)cc2c(=O)n3cccc(C)c3nc21	–	96	–	–	–
N#Cc1c(N)c(C(=O)c2ccc(Br)cc2)n2c1CCC2	–	–	–	–	–
CCn1cc(C2=NOC(C(=O)Nc3ccc4c(c3)OCO4)C2)c(C)n1 (stereo not given)	–	57	–	–	–
OCCN1CCN(CC(O)COc2ccc(C34CC5CC(CC(C5)C3)C4)cc2)CC1 (stereo not given)	–	100	·	·	–
Cc1cccn2c(=O)c3cc(C(=O)NCCN4CCOCC4)n(Cc4ccccc4)c3nc12	–	·	·	·	–
O=c1c2c3c(sc2ncn1/N=C/c1ccc([N+](=O)[O-])o1)CCCC3	–	96.0	–	–	–
NC(=O)CSc1nc2sc3c(c2c2ncnn12)CCCC3	–	–	–	–	–
O=C(NC1CCCCC1)C1CC(O)CN1C(=O)OCc1ccccc1 (stereo not given)	–	–	–	–	–
